# The source made the active and inactive calls. The calls are words filed in the database; no cut-off is given here.
# Key:
# Penicillium chrysogenum [1] = assay: Antimicrobial activity against Penicillium chrysogenum NCIM 707 at 1000 ug/disk after 72 hrs by disk diffusion method; assay type: functional; details: NCIM 707, 72 h, read-out: DIZ
# Method in brief: (§1)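 Disc diffusion on Sabouraud's dextrose agar. 100 µl of fungal suspension at 10⁶ CFU/ml is spread on the plate. Discs carry test compounds at two loadings in DMSO; DMSO alone is the negative control. Clotrimazole disc is the positive reference. Plates are incubated at 27 °C for 72 h, and the zone of inhibition diameter is measured.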
# Salmonella typhimurium [2] = assay: Antimicrobial activity against Salmonella Typhimurium NCIM 2501 at 1000 ug/disk after 24 hrs by disk diffusion method; assay type: functional, Salmonella enterica subsp. enterica serovar Typhimurium; details: Salmonella enterica, NCIM 2501, 24 h; read-out: DIZ
# Method in brief: (§2)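 Disc diffusion. 100 µl of bacterial suspension at 10⁸ CFU/ml was spread on Mueller–Hinton agar. Discs loaded with test compound dissolved in DMSO were placed on the lawn, with a DMSO-only disc as negative control. Plates were incubated at 37 °C for 24 h, and the inhibition zone diameter was measured.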
# Rhodotorula mucilaginosa [3] = assay: Antimicrobial activity against Rhodotorula rubra NCIM 3174 at 1000 ug/disk after 72 hrs by disk diffusion method; assay type: functional; details: NCIM 3174, 72 h, read-out: DIZ
# Method in brief: (§3)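 Fungal disc diffusion. 100 µl of suspension at 10⁶ CFU/ml was spread on Sabouraud's dextrose agar. Discs carrying test compound in DMSO were applied, with a DMSO-only disc as negative control. Plates were incubated at 27 °C for 72 h, and the zone of inhibition diameter was measured.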
# Lipomyces lipofer = assay: Antimicrobial activity against Lipomyces lipofer NCIM 3252 at 1000 ug/disk after 72 hrs by disk diffusion method; assay type: functional; details: NCIM 3252, 72 h, read-out: DIZ; method in brief: as §1
# Bacillus subtilis [4] = assay: Antimicrobial activity against Bacillus subtilis NCIM 2063 at 500 ug/disk after 24 hrs by disk diffusion method; assay type: functional; details: NCIM 2063, 24 h, read-out: DIZ
# Method in brief: (§4)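 Disc diffusion on Mueller–Hinton agar. 100 µl of bacterial suspension at 10⁸ CFU/ml is spread on the plate. Discs carry test compounds at two loadings, dissolved in DMSO; DMSO alone serves as negative control. Ofloxacin disc is the positive reference. Plates are incubated at 37 °C for 24 h, and the inhibition zone diameter is measured.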
# Salmonella typhimurium [5] = assay: Antimicrobial activity against Salmonella Typhimurium NCIM 2501 at 500 ug/disk after 24 hrs by disk diffusion method; assay type: functional, Salmonella enterica subsp. enterica serovar Typhimurium; details: Salmonella enterica, NCIM 2501, 24 h; read-out: DIZ; method in brief: as §2
# [6] = test system: Rhodococcus corynebacterioides; assay: Antimicrobial activity against Corynebacterium rubrum NCIM 2252 at 1000 ug/disk after 24 hrs by disk diffusion method; assay type: functional; details: Rhodococcoides corynebacterioides, NCIM 2252, 24 h; read-out: DIZ; method in brief: as §4
# Escherichia coli [7] = assay: Antimicrobial activity against Escherichia coli NCIM 2065 at 500 ug/disk after 24 hrs by disk diffusion method; assay type: functional; details: NCIM 2065, 24 h, read-out: DIZ; method in brief: as §4
# Rhodotorula mucilaginosa [8] = assay: Antimicrobial activity against Rhodotorula rubra NCIM 3174 after 72 hrs by serial dilution method; assay type: functional; details: NCIM 3174, 72 h
# Method in brief: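 MIC by broth dilution in Sabouraud's dextrose broth, run only on fungi found sensitive in the disc assay. Twofold serial dilutions were made in 1 ml broth per tube, covering 3.9 to 1000. Inoculated tubes were incubated at 27 °C for 72 h.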
# Aspergillus parasiticus [9] = assay: Antimicrobial activity against Aspergillus parasiticus NCIM 904 at 1000 ug/disk after 72 hrs by disk diffusion method; assay type: functional; details: NCIM 904, 72 h, read-out: DIZ; method in brief: as §1
# Staphylococcus [10] = assay: Antimicrobial activity against Staphylococcus albus NCIM 2178 at 1000 ug/disk after 24 hrs by disk diffusion method; assay type: functional; details: NCIM 2178, 24 h, read-out: DIZ; method in brief: as §2
# Penicillium chrysogenum [11] = assay: Antimicrobial activity against Penicillium chrysogenum NCIM 707 at 500 ug/disk after 72 hrs by disk diffusion method; assay type: functional; method in brief: as §1
# Escherichia coli [12] = assay: Antimicrobial activity against Escherichia coli NCIM 2065 at 1000 ug/disk after 24 hrs by disk diffusion method; assay type: functional; details: NCIM 2065, 24 h, read-out: DIZ; method in brief: as §4
# Trichoderma viride = assay: Antimicrobial activity against Trichoderma viride NCIM 1195 at 1000 ug/disk after 72 hrs by disk diffusion method; assay type: functional; details: NCIM 1195, 72 h, read-out: DIZ; method in brief: as §3
# Aliivibrio fischeri [13] = assay: Antimicrobial activity against Vibrio fischeri NCIM 2154 after 24 hrs by serial dilution method; assay type: functional; details: NCIM 2154, 24 h
# Bacillus cereus = assay: Antimicrobial activity against Bacillus cereus NCIM 2155 at 1000 ug/disk after 24 hrs by disk diffusion method; assay type: functional; details: NCIM 2155, 24 h, read-out: DIZ; method in brief: as §4
# Bacillus subtilis [14] = assay: Antimicrobial activity against Bacillus subtilis NCIM 2063 at 1000 ug/disk after 24 hrs by disk diffusion method; assay type: functional; details: NCIM 2063, 24 h, read-out: DIZ; method in brief: as §4
# Proteus vulgaris = assay: Antimicrobial activity against Proteus vulgaris NCIM 2027 at 500 ug/disk after 24 hrs by disk diffusion method; assay type: functional; details: NCIM 2027, 24 h, read-out: DIZ; method in brief: as §4
# Aliivibrio fischeri [15] = assay: Antimicrobial activity against Vibrio fischeri NCIM 2154 at 1000 ug/disk after 24 hrs by disk diffusion method; assay type: functional; details: NCIM 2154, 24 h, read-out: DIZ; method in brief: as §2
# Rhodotorula mucilaginosa [16] = assay: Antimicrobial activity against Rhodotorula rubra NCIM 3174 at 500 ug/disk after 72 hrs by disk diffusion method; assay type: functional; details: NCIM 3174, 72 h, read-out: DIZ; method in brief: as §3
# Klebsiella aerogenes [17] = assay: Antimicrobial activity against Klebsiella aerogenes NCIM 2239 at 1000 ug/disk after 24 hrs by disk diffusion method; assay type: functional; details: NCIM 2239, 24 h, read-out: DIZ; method in brief: as §4
# Aspergillus fumigatus = assay: Antimicrobial activity against Aspergillus fumigatus NCIM 902 at 1000 ug/disk after 72 hrs by disk diffusion method; assay type: functional; method in brief: as §1
# Staphylococcus [18] = assay: Antimicrobial activity against Staphylococcus albus NCIM 2178 at 500 ug/disk after 24 hrs by disk diffusion method; assay type: functional; details: NCIM 2178, 24 h, read-out: DIZ; method in brief: as §2
# Pseudomonas aeruginosa = assay: Antimicrobial activity against Pseudomonas aeruginosa NCIM 2200 at 1000 ug/disk after 24 hrs by disk diffusion method; assay type: functional; details: NCIM 2200, 24 h, read-out: DIZ; method in brief: as §4
# Klebsiella aerogenes [19] = assay: Antimicrobial activity against Klebsiella aerogenes NCIM 2239 at 500 ug/disk after 24 hrs by disk diffusion method; assay type: functional; details: NCIM 2239, 24 h, read-out: DIZ; method in brief: as §4
# Escherichia coli [20] = assay: Antimicrobial activity against Escherichia coli NCIM 2065 after 24 hrs by serial dilution method; assay type: functional; details: NCIM 2065, 24 h
# Method in brief: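 Broth dilution MIC in nutrient broth, run only for organisms found sensitive in disc diffusion. Compounds are two-fold serially diluted in 1 ml sterile broth per tube, spanning 3.9 to 1000. Inoculated tubes are incubated at 37 °C for 24 h.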
# Aspergillus flavus [21] = assay: Antimicrobial activity against Aspergillus flavus NCIM 902 after 72 hrs by serial dilution method; assay type: functional; details: NCIM 535, 72 h, in the assay text read “NCIM 535” for “NCIM 902”
# Method in brief: (§5)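 MIC by broth dilution in Sabouraud's dextrose broth, only for fungi sensitive in disc diffusion. Two-fold serial dilutions of compounds are made in 1 ml broth per tube, range 3.9 to 1000. Inoculated tubes are incubated at 27 °C for 72 h.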
# Aspergillus flavus [22] = assay: Antimicrobial activity against Aspergillus flavus NCIM 902 at 1000 ug/disk after 72 hrs by disk diffusion method; assay type: functional; details: NCIM 902, 72 h, read-out: DIZ; method in brief: as §1
# [23] = test system: Rhodococcus corynebacterioides; assay: Antimicrobial activity against Corynebacterium rubrum NCIM 2252 at 500 ug/disk after 24 hrs by disk diffusion method; assay type: functional; details: Rhodococcoides corynebacterioides, NCIM 2252, 24 h; read-out: DIZ; method in brief: as §4
# Aspergillus parasiticus [24] = assay: Antimicrobial activity against Aspergillus parasiticus NCIM 904 after 72 hrs by serial dilution method; assay type: functional; details: NCIM 904, 72 h; method in brief: as §5
# Aspergillus flavus [25] = assay: Antimicrobial activity against Aspergillus flavus NCIM 902 at 500 ug/disk after 72 hrs by disk diffusion method; assay type: functional; details: NCIM 902, 72 h, read-out: DIZ; method in brief: as §1
SMILES,zone of inhibition at 1000 µg/disc (Penicillium chrysogenum [1]),zone of inhibition at 1000 µg/disc (Salmonella typhimurium [2]),zone of inhibition at 1000 µg/disc (Rhodotorula mucilaginosa [3]),zone of inhibition at 1000 µg/disc (Lipomyces lipofer),zone of inhibition at 500 µg/disc (Bacillus subtilis [4]),zone of inhibition at 500 µg/disc (Salmonella typhimurium [5]),zone of inhibition at 1000 µg/disc [6],zone of inhibition at 500 µg/disc (Escherichia coli [7]),MIC (Rhodotorula mucilaginosa [8]),zone of inhibition at 1000 µg/disc (Aspergillus parasiticus [9]),zone of inhibition at 1000 µg/disc (Staphylococcus [10]),zone of inhibition at 1000 µg/disc (Escherichia coli [12]),zone of inhibition at 1000 µg/disc (Trichoderma viride),MIC (Aliivibrio fischeri [13]),zone of inhibition at 1000 µg/disc (Bacillus cereus),zone of inhibition at 1000 µg/disc (Bacillus subtilis [14]),zone of inhibition at 500 µg/disc (Proteus vulgaris),zone of inhibition at 1000 µg/disc (Aliivibrio fischeri [15]),zone of inhibition at 500 µg/disc (Rhodotorula mucilaginosa [16]),zone of inhibition at 1000 µg/disc (Klebsiella aerogenes [17]),also measured
CC1(C)CC(=O)C2=C(C1)Nc1c(ccc3ccccc13)C2c1ccc(O)cc1 (configuration not stated),9 mm,11 mm,23 mm,10 mm,7 mm,9 mm,10 mm,7 mm,3.9 µg/mL,14 mm,8 mm,12 mm,12 mm,125 µg/mL,11 mm,10 mm,7 mm,9 mm,21 mm,12 mm,diameter of the inhibition zone (DIZ) (Penicillium chrysogenum [11]): inactive; diameter of the inhibition zone (DIZ) (Aspergillus fumigatus): inactive; zone of inhibition at 500 µg/disc (Staphylococcus [18]): 7 mm; zone of inhibition at 1000 µg/disc (Pseudomonas aeruginosa): 9 mm; zone of inhibition at 500 µg/disc (Klebsiella aerogenes [19]): 9 mm; MIC (Escherichia coli [20]): 31.2 µg/mL; MIC (Aspergillus flavus [21]): 31.2 µg/mL; zone of inhibition at 1000 µg/disc (Aspergillus flavus [22]): 12 mm; zone of inhibition at 500 µg/disc [23]: 7 mm; MIC (Aspergillus parasiticus [24]): 7.8 µg/mL; zone of inhibition at 500 µg/disc (Aspergillus flavus [25]): 9 mm
CC1(C)CC(=O)C2=C(C1)Nc1c(ccc3ccccc13)C2c1cccc([N+](=O)[O-])c1 (configuration not stated),11 mm,13 mm,15 mm,11 mm,9 mm,10 mm,9 mm,10 mm,7.8 µg/mL,16 mm,9 mm,15 mm,12 mm,62.5 µg/mL,13 mm,11 mm,7 mm,10 mm,10 mm,11 mm,"zone of inhibition at 500 µg/disc (Penicillium chrysogenum [11]; NCIM 707, 72 h, read-out: DIZ): 8 mm; zone of inhibition at 1000 µg/disc (Aspergillus fumigatus; NCIM 902, 72 h, read-out: DIZ): 10 mm; zone of inhibition at 500 µg/disc (Staphylococcus [18]): 7 mm; zone of inhibition at 1000 µg/disc (Pseudomonas aeruginosa): 8 mm; zone of inhibition at 500 µg/disc (Klebsiella aerogenes [19]): 8 mm; MIC (Escherichia coli [20]): 3.9 µg/mL; MIC (Aspergillus flavus [21]): 15.6 µg/mL; zone of inhibition at 1000 µg/disc (Aspergillus flavus [22]): 13 mm; zone of inhibition at 500 µg/disc [23]: 8 mm; MIC (Aspergillus parasiticus [24]): 3.9 µg/mL; zone of inhibition at 500 µg/disc (Aspergillus flavus [25]): 9 mm"
